The text below walks through data of ChEMBL document CHEMBL1158379, “Design, synthesis and hypolipidemic activity of novel 2-(m-tolyloxy) isobutyric acid derivatives” (2009).

Common to all, as to format: functional
In assay [1] the test system is Rattus norvegicus. Nature of the assay: Hypolipidemic activity in 14 days high cholesterol diet fed Wistar albino rat hyperlipidemic model assessed as decrease in serum total cholesterol level at 20 mg/kg, po administered on day 8 to 14. More on the design: scale not given: the % may be the effect or the level left. Put shortly:
(§1)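 Male Wistar rats (160–180 g), acclimatized one week, fed chow with 2% cholesterol and 1% cholic acid for 14 days. Oral dosing was 20 mg/kg in 0.5% CMC on days 8–14, with six rats per group. On day 14, after a 12 h fast, tail blood was drawn under ether. Serum was analysed by kit spectrophotometry. Results are % change versus vehicle-treated hyperlipidemic controls.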

The subject of assay [2] is Rattus norvegicus. Nature of the assay: Hypolipidemic activity in 14 days high cholesterol diet fed Wistar albino rat hyperlipidemic model assessed as decrease in serum low density lipoprotein cholesterol level at 20 mg/kg, po administered on day 8 to 14. Also on record: scale not given: the % may be the effect or the level left. Put shortly:
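HCD model in male Wistar rats (160–180 g) on chow plus 2% cholesterol and 1% cholic acid for 14 days. Oral dosing was 20 mg/kg in 0.5% carboxymethylcellulose from day 8 to 14, with groups of six. Rats were fasted 12 h on day 14, and tail blood was taken under mild ether anesthesia. Serum was separated by centrifugation at 3000 rpm for 10 min for lipoprotein cholesterol measurement.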

The subject of assay [3] is Rattus norvegicus. Nature of the assay: Hypolipidemic activity in 14 days high cholesterol diet fed Wistar albino rat hyperlipidemic model assessed as increase in serum high density lipoprotein cholesterol level at 20 mg/kg, po administered on day 8 to 14. Put shortly:
as §1

For assay [4], the system named is Rattus norvegicus. Description: Ratio of serum LDL cholesterol to serum HDL cholesterol in 14 days high cholesterol diet fed Wistar albino rat at 20 mg/kg, po administered on day 8 to 14.
Assay [5] relates to Rattus norvegicus. Nature of the assay: Hypolipidemic activity in 14 days high cholesterol diet fed Wistar albino rat hyperlipidemic model assessed as decrease in serum triglyceride level at 20 mg/kg, po administered on day 8 to 14. Also on record: scale not given: the % may be the effect or the level left. Put shortly: as §1
For assay [6], the species on record is Homo sapiens. Description: Increase of plasma HDL cholesterol level in human.
Assay [7] is filed under the species Homo sapiens. Nature of the assay: Reduction of plasma triglyceride level in human. More on the design: scale not given: the % may be the effect or the level left.

For the compound `CCNC(=S)NNC(=O)C(C)(C)Oc1cccc(C)c1`, the Activity is -0.59% in the assay on Rattus norvegicus [1], -1.16% in the assay on Rattus norvegicus [2], 5.85% with Rattus norvegicus [3] and 5.44% in the assay on Rattus norvegicus [5]. Moreover, in the assay on Rattus norvegicus [4], the Ratio turned out to be 6.08.
The like results for `Cc1cccc(OC(C)(C)C(=O)N/N=C/c2ccccc2Cl)c1` were, in that order, 0%, 2.6%, 14.6%, -1.32% and 6.
Turning to `COc1ccc(NC(=O)C(C)(C)Oc2cccc(C)c2)cc1`, the Activity with Rattus norvegicus [1] was found to be 23.24%; in the assay on Rattus norvegicus [2], 28.67%; in the assay with Rattus norvegicus [3], 15.28%; in the assay with Rattus norvegicus [5] it was 25.79%. Besides, the Ratio in the assay with Rattus norvegicus [4] is 3.93.
Taken in the same sequence, the figures for `Cc1cccc(OC(C)(C)C(=O)O)c1` were 15.89%, 19.56%, 10.68%, 17.98% and 4.62.
The like results for `Cc1cccc(OC(C)(C)C(=O)N/N=C/c2ccccc2)c1` were, in that order, 4.12%, 8.02%, 18.47%, 2.54% and 4.94.
Taken in the same sequence, the figures for `CCOC(=O)c1ccc(NC(=O)C(C)(C)Oc2cccc(C)c2)cc1` were 2.65%, 5.94%, 15.04%, 0.43% and 5.2.
Take `Cc1cccc(OC(C)(C)C(=O)NCCc2ccccc2)c1`: the Activity in the assay on Rattus norvegicus [1] turned out to be 12.95%; with Rattus norvegicus [2], 21.21%; with Rattus norvegicus [3] it was 22.45%; in the assay on Rattus norvegicus [5] it was 1.2%. Moreover, the Ratio in the assay on Rattus norvegicus [4] is 4.09.
The like results for `Cc1cccc(OC(C)(C)C(=O)N/N=C/c2ccc([N+](=O)[O-])cc2)c1` were, in that order, 0.29%, 2.3%, 9.12%, -0.84% and 5.71.
Regarding `C=CCNC(=S)NNC(=O)C(C)(C)Oc1cccc(C)c1`, the Activity is on record as -1.77% in the assay with Rattus norvegicus [1], -1% in the assay with Rattus norvegicus [2], 6.78% in the assay on Rattus norvegicus [3] and -1.61% in the assay on Rattus norvegicus [5]. Moreover, the Ratio in the assay on Rattus norvegicus [4] was 6.02.
With `COc1ccc(/C=N/NC(=O)C(C)(C)Oc2cccc(C)c2)cc1`, the Activity is -9.39% with Rattus norvegicus [2], 15.8% in the assay with Rattus norvegicus [3] and 9.03% in the assay on Rattus norvegicus [5]. Further, the Ratio in the assay on Rattus norvegicus [4] was found to be 5.41.
Take `CC(C)(Oc1ccc(CCNC(=O)c2ccc(Cl)cc2)cc1)C(=O)O` [BEZAFIBRATE]: the values for the Activity in the assay filed under Homo sapiens [6] and in the assay listed under Homo sapiens [7] were 5% and 30%, respectively.
Taken in the same sequence, the figures for `CCOC(=O)C(C)(C)Oc1ccc(Cl)cc1` [CLOFIBRATE] were 5% and 30%.
The like results for `CC(C)OC(=O)C(C)(C)Oc1ccc(C(=O)c2ccc(Cl)cc2)cc1` [FENOFIBRATE] were, in that order, 5% and 30%.
Turning to `Cc1ccc(C)c(OCCCC(C)(C)C(=O)O)c1` [GEMFIBROZIL], the Activity is given as 4.68% in the assay with Rattus norvegicus [1], 5.35% with Rattus norvegicus [2], 25.18% in the assay on Rattus norvegicus [3] and 22.23% in the assay on Rattus norvegicus [5]. Also, the Ratio with Rattus norvegicus [4] was 4.81.
